Source: ChEMBL document CHEMBL2311525, “Design, synthesis, and pharmacological properties of new heteroarylpyridine/heteroarylpyrimidine derivatives as CB(2) cannabinoid receptor partial agonists” (J Med Chem, 2013)

What was measured:
[1] = species: Homo sapiens; assay: Selectivity index, ratio of Ki for human recombinant CB1 receptor to Ki for human recombinant CB2 receptor
[2] = biological target: Cannabinoid receptor 1 (Rattus norvegicus, UniProt P20272); assay: Displacement of [3H]CP-55,940 from Sprague-Dawley rat brain CB1 receptor by scintillation counting analysis
Cannabinoid receptor 1 (Rattus norvegicus, UniProt P20272), sequence (P20272 whole entry): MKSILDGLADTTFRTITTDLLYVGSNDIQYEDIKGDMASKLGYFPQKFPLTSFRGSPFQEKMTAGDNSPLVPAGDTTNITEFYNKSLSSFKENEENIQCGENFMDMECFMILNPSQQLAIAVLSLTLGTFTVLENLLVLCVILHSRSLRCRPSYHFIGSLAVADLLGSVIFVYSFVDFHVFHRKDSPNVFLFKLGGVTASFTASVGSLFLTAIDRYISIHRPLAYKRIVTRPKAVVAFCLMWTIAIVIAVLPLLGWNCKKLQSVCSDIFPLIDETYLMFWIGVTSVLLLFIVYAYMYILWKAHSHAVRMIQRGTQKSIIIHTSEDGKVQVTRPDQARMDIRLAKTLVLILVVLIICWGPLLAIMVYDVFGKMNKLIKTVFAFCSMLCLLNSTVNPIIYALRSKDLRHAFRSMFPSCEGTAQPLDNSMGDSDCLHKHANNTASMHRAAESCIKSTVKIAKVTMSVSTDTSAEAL
How it was run: (§1)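 Male Sprague-Dawley rat brain membranes, prepared by spinning at 2000g and then 40000g, in 50 mM Tris-HCl with 1 mM EDTA, 3 mM MgCl2 and 0.5% fatty-acid-free BSA, pH 7.4. Incubated with 1.0 nM [3H]CP-55,940, 40 μg protein/100 μL and test compound at 1 nM–10 μM. Filtered on GF/C. Ki by Cheng–Prusoff, n = 4.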

[3] = biological target: T1, Cannabinoid receptor 2 (Homo sapiens, UniProt P34972); assay: Agonist activity at human CB2 receptor expressed in CHO cells assessed as forskolin-stimulated [3H]cyclic-AMP accumulation by scintillation counting analysis relative to WIN 55,212-2; format: functional, cell-based
T1 sequence (P34972 whole entry): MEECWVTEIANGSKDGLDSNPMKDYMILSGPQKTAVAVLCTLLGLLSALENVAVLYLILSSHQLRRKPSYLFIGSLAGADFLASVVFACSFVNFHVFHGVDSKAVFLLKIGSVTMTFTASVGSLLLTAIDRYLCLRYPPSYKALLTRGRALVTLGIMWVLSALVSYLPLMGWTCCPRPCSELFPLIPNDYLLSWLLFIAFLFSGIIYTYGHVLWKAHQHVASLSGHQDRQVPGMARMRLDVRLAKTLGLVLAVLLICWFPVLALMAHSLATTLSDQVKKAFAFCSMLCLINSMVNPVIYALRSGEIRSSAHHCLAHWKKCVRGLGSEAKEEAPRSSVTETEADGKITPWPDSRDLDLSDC
How it was run: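 CHO cells stably expressing human CB2, 1 × 10^6 cells/assay, in buffered saline (10 mM MgCl2, 5 mM glucose, 5 mM HEPES, pH 7.4, 37 °C) with 0.5 mM Ro 20-1724. Preincubated 10 min at 37 °C, then tested with 1 μM forskolin. Stopped with cold 6% TCA and ether-extracted. cAMP read by [3H]cAMP competition binding to beef adrenal binding protein with charcoal separation.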

[4] = biological target: T2, Cannabinoid receptor 2 (Rattus norvegicus, UniProt Q9QZN9); assay: Displacement of [3H]CP-55,940 from Sprague-Dawley rat spleen CB2 receptor by scintillation counting analysis
T2 sequence (Q9QZN9 whole entry): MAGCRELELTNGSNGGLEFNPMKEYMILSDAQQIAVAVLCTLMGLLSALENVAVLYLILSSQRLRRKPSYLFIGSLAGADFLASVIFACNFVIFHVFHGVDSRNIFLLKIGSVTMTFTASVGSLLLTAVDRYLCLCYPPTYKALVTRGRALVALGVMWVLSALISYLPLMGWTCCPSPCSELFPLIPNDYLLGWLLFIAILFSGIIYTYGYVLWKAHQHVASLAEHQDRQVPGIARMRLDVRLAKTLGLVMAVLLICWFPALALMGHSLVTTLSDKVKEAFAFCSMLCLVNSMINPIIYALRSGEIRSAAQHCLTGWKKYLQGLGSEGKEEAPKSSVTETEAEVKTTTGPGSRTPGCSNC
How it was run: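 Male Sprague-Dawley rat spleen membranes, prepared by spinning at 2000g and then 40000g, in 50 mM Tris-HCl with 1 mM EDTA, 3 mM MgCl2 and 0.5% fatty-acid-free BSA, pH 7.4. Filtered on GF/C.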

[5] = biological target: T1, Cannabinoid receptor 2; assay: Displacement of [3H]CP-55,940 from human recombinant CB2 receptor expressed in CHO cell membranes after 60 mins by scintillation counting analysis
[6] = biological target: T1, Cannabinoid receptor 2; assay: Agonist activity at human CB2 receptor expressed in CHO cells assessed as forskolin-stimulated [3H]cyclic-AMP accumulation by scintillation counting analysis; format: functional, cell-based
[7] = biological target: T3, Cannabinoid receptor 1 (Homo sapiens, UniProt P21554); assay: Displacement of [3H]CP-55,940 from human recombinant CB1 receptor expressed in CHO cell membranes after 90 mins by scintillation counting analysis
T3 sequence (P21554 whole entry): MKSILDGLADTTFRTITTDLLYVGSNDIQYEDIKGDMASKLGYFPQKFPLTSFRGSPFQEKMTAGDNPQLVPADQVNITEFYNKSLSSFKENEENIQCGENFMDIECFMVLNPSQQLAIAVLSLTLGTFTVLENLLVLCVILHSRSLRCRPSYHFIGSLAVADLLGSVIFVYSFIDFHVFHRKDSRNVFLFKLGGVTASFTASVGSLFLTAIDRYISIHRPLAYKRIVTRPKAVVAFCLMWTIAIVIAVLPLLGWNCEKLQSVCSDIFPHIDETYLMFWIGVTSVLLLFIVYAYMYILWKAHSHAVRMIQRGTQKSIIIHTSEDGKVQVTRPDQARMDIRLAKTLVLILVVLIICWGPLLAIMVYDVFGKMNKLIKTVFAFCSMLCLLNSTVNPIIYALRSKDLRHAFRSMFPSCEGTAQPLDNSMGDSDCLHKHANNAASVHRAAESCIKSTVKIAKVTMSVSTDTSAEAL

[8] = biological target: Cannabinoid receptor 1 (Rattus norvegicus) (UniProt P20272); assay: Displacement of [3H]CP-55,940 from Sprague-Dawley rat brain CB1 receptor at 1 to 10000 nM by scintillation counting analysis; how it was run: as §1
Cannabinoid receptor 1 (Rattus norvegicus), sequence (P20272 whole entry): as the sequence (P20272 whole entry) above

[9] = biological target: T3, Cannabinoid receptor 1; assay: Displacement of [3H]CP-55,940 from human recombinant CB1 receptor expressed in CHO cell membranes at 1 to 10000 nM after 90 mins by scintillation counting analysis
How it was run: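 Membranes from CHO cells expressing hCB1, spun at 100000g, in 50 mM Tris-HCl with 0.5% BSA, 5 mM MgCl2 and 2.5 mM EDTA, pH 7.4. Incubated with 0.5 nM [3H]CP-55,940 and compound at 1 nM–10 μM for 90 min at 30 °C. Filtered on GF/C and counted. Ki by Cheng–Prusoff, n = 4.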

| SMILES | Ratio Ki [1] | Ki [2] | Emax [3] | Ki [4] | Ki [5] | EC50 [6] | Ki [7] | inhibition [8] | inhibition [9] |
| --- | --- | --- | --- | --- | --- | --- | --- | --- | --- |
| CCCCCn1cc(C(=O)NC23CC4CC(CC(C4)C2)C3)c(=O)c2c(C)nn(C)c21 | 84 | 832 nM | 68% | 11.4 nM | 9.51 nM | 49 nM | 800 nM |  |  |
| CCCCCn1cc(C(=O)NC23CC4CC(CC(C4)C2)C3)c(=O)c2c(CC)nn(C)c21 | 12 | 2670 nM | 51% | 97 nM | 37 nM | 162 nM | 440 nM |  |  |
| CCCCCn1cc(C(=O)NC2CCCCCC2)c(=O)c2cnn(C)c21 | 44 | 5200 nM | 56% | 130 nM | 103 nM | 404 nM | 4550 nM |  |  |
| CCCCCn1cc(C(=O)NCC2CCCCC2)c(=O)c2c(C)nn(C)c21 | 3 | 1040 nM | 41% | 508 nM | 372 nM | 1560 nM | 1120 nM |  |  |
| CCCCCn1cc(C(=O)NC2CCCCCC2)c(=O)c2c(C)nn(C)c21 | 23 | 1620 nM | 65% | 35 nM | 11.2 nM | 51 nM | 252 nM |  |  |
| CCCCCn1cc(C(=O)NC23CC4CC(CC(C4)C2)C3)c(=O)n2nc(-c3ccccc3)nc12 | 146 | 560 nM |  | 4.83 nM | 3.58 nM |  | 523 nM |  |  |
| CCCCCn1cc(C(=O)NC23CC4CC(CC(C4)C2)C3)c(=O)c2c(C(C)(C)C)nn(C)c21 | 10 | 3430 nM | 43% | 417 nM | 363 nM | 1760 nM | 3750 nM |  |  |
| CCCCCn1cc(C(=O)NC23CC4CC(CC(C4)C2)C3)c(=O)c2cnn(C)c21 | 432 | 5340 nM | 67% | 13.3 nM | 11.6 nM | 41 nM | 4750 nM |  |  |
| CCCCCn1cc(C(=O)N[C@H]2CC[C@H](C)CC2)c(=O)c2c(C)nn(C)c21 | 401 | 4800 nM | 14% | 13.3 nM | 11.4 nM | 58 nM | 4570 nM |  |  |
| CCCCCn1cc(C(=O)NC23CC4CC(C)(CC(C)(C4)C2)C3)c(=O)c2c(C)nn(C)c21 | 107 | 3260 nM | 71% | 16.7 nM | 9.83 nM | 45 nM | 1050 nM |  |  |
| CCCCCn1cc(C(=O)NC2CCCCCC2)c(=O)c2c(C)noc21 | 7.8 | 184 nM | 99% | 50 nM | 18.5 nM | 35 nM | 145 nM |  |  |
| CCCCCn1cc(C(=O)NC2CCCCC2)c(=O)c2c(-c3ccc(Cl)cc3)nn(C)c21 | > 2.8 | > 10000 nM |  | 5020 nM | 3620 nM |  | > 10000 nM | 15% | 22% |
| CCCCCn1cc(C(=O)NC2CCCCCC2)c(=O)c2c(-c3ccc(Cl)cc3)nn(C)c21 | > 3.5 | > 10000 nM |  | 4050 nM | 2830 nM |  | > 10000 nM | 12% | 17% |
| CCCCn1cc(C(=O)NC2CCCCC2)c(=O)c2c(C)nn(C)c21 | 9.1 | 1530 nM | 38% | 145 nM | 138 nM | 1890 nM | 1260 nM |  |  |
| CCCCCn1cc(C(=O)NC(C)CCC(C)C)c(=O)c2c(C)nn(C)c21 (stereo not given) | 8.5 | 2260 nM | 46% | 262 nM | 212 nM | 827 nM | 1800 nM |  |  |
| CCCCCn1cc(C(=O)NC23CC4CC(CC(C4)C2)C3)c(=O)c2c(C)csc21 | 12.5 | 16.5 nM | -167% | 1.25 nM | 1.12 nM | 31 nM | 13.7 nM |  |  |

| SMILES | Ratio Ki [1] | Ki [2] | Emax [3] | Ki [4] | Ki [5] | EC50 [6] | Ki [7] | inhibition [8] | inhibition [9] |
| --- | --- | --- | --- | --- | --- | --- | --- | --- | --- |
| CCCCCn1cc(C(=O)NC2CCCCC2)c(=O)c2c(C)noc21 | 17.7 | 187 nM | 98% | 38 nM | 8.74 nM | 14.3 nM | 155 nM |  |  |
| CCCCCn1cc(C(=O)NCc2ccccc2)c(=O)c2c(C)nn(C)c21 | > 2.7 | > 10000 nM |  | 4520 nM | 3650 nM |  | > 10000 nM | 42% | 38% |
| CCCCCn1cc(C(=O)NC23CC4CC(CC(C4)C2)C3)c(=O)c2c(C)noc21 | 69.9 | 1490 nM | 97% | 26 nM | 21 nM | 83 nM | 1470 nM |  |  |
| CCCn1cc(C(=O)NC2CCCCC2)c(=O)c2c(C)nn(C)c21 | 1.8 | 832 nM |  | 593 nM | 412 nM |  | 758 nM |  |  |
| CCCCCCn1cc(C(=O)NC2CCCCC2)c(=O)c2c(C)nn(C)c21 | 12 | 3220 nM | 27% | 480 nM | 325 nM | 1200 nM | 3870 nM |  |  |
| CCCCCn1cc(C(=O)N[C@H]2CC[C@@H](C)CC2)c(=O)c2c(C)nn(C)c21 | 68 | 750 nM | 16% | 11.8 nM | 10.6 nM | 52 nM | 723 nM |  |  |
| Cc1nn(C)c2c1c(=O)c(C(=O)NC1CCCCC1)cn2Cc1ccccc1 | 4.4 | 4560 nM | 36% | 1100 nM | 956 nM | 3820 nM | 4250 nM |  |  |
| CCCCCn1cc(C(=O)NC2CCCCC2)c(=O)c2c(C)csc21 | 7.2 | 98 nM | -64% | 14.8 nM | 12.3 nM | 107 nM | 86 nM |  |  |
| CCCCCn1cc(C(=O)Nc2ccccc2)c(=O)c2c(C)nn(C)c21 | 1.7 | 1020 nM | 38% | 740 nM | 524 nM | 2160 nM | 865 nM |  |  |
| CCCCCn1cc(C(=O)NC23CC4CC(CC(C4)C2)C3)c(=O)n2ncnc12 | 35.6 | 850 nM | 60% | 21 nM | 20 nM | 87 nM | 712 nM |  |  |
| CCCCCn1cc(C(=O)NC2CCCCC2)c(=O)c2c(CC)nn(C)c21 | 2 | 1120 nM | 32% | 516 nM | 469 nM | 2350 nM | 957 nM |  |  |
| CCCCCn1cc(C(=O)NC2CCCCC2)c(=O)c2c(C)nn(C)c21 | 5.9 | 1420 nM | 52% | 100 nM | 85 nM | 323 nM | 500 nM |  |  |
| CCCCCn1cc(C(=O)NC2CCCCC2)c(=O)c2cnn(C)c21 | 22 | 5650 nM | 48% | 250 nM | 237 nM | 872 nM | 5150 nM |  |  |
| CCCCCn1cc(C(=O)NC2CCCCC2)c(=O)c2c(C(C)(C)C)nn(C)c21 | > 2.8 | > 10000 nM |  | 4030 nM | 3530 nM |  | > 10000 nM | 19% | 23% |
| CCCCCn1cc(C(=O)NC23CC4CC(CC(C4)C2)C3)c(=O)c2c(C)c(C)sc21 | 15.9 | 52 nM | -178% | 4.26 nM | 3.27 nM | 34 nM | 43 nM |  |  |
| CCCCCn1cc(C(=O)NC2CCCCCC2)c(=O)c2c(C)csc21 | 7.5 | 67 nM | -95% | 8.23 nM | 6.95 nM | 65 nM | 52 nM |  |  |
